# From PubChem BioAssay
# MrgX1 antag: antagonists of human MrgX1 receptor; MRGX1-HEK293 calcium flux, Fluo-4, BAM8-22 antagonism; active compounds read low; Q96LB2; B-score at 10 µM; 310,000 compounds, 1.3% hits;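 active means calcium-response B-score plate-corrected more than 3 library SD below zero, starting fluorescence within 5 deviations, no agonist response on first addition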;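 further: peak minus trough fluorescence over baseline after final BAM8-22 challenge near maximal dose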
# Target sequence (Q96LB2 whole entry, looked up): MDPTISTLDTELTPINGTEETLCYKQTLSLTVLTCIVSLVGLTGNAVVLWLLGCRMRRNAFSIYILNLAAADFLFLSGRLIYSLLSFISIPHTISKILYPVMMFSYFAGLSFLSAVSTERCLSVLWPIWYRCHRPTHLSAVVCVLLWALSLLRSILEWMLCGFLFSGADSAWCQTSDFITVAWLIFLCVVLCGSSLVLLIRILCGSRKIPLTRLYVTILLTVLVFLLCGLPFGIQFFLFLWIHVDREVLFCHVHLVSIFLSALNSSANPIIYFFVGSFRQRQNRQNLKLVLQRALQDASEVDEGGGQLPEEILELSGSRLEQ
# MrgX1 PAM: allosterically activates human MrgX1 receptor signaling | MrgX1-HEK293, Fluo-4 calcium flux, FDSS; active compounds read high | B-score at 10 µM | 310,000 compounds, 0.63% hits | AID 588675;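 active means plate-corrected calcium response at least 3 library SD above typical, normal starting fluorescence, not activating the receptor alone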;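 further: compound read alongside a low EC10 to EC30 dose of BAM8-22 agonist; peak minus trough fluorescence over baseline measured at the second addition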
# RGS4 inh: inhibitors of human RGS4; P49798; HEK293 M3R/RGS4 inducible, Fluo-4 calcium flux; active compounds read high; triggered by carbachol at its EC20; B-score at 10 µM; 310,000 compounds, 0.45% hits; AID 463165;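 active means B-score, a plate-corrected calcium signal, over three deviations above library mean, with baseline fluorescence within five deviations of library mean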;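 further: RGS4 expression induced by doxycycline in cells with stable M3 receptor; B-score is computed from the integrated fluorescence ratio over baseline after carbachol; higher B-score means a larger calcium signal and so more RGS4 inhibition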
# Target sequence (P49798 whole entry, looked up): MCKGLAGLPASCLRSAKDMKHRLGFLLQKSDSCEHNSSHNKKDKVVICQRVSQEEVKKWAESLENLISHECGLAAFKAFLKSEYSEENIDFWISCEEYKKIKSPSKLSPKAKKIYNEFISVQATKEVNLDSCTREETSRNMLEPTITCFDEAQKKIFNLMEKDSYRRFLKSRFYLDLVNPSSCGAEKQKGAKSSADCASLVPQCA
# RGS4 act: RGS4 potentiation or activation. HEK293 M3R/inducible RGS4, carbachol calcium flux Fluo4; active compounds read low. B-score at 10 µM. 310,000 compounds, 0.92% hits;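 active means B-score of the integrated calcium signal more than 4 SD below the library mean, with starting fluorescence not abnormally high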;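 further: negative B-score means reduced calcium response which marks RGS4 activation or potentiation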
#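 test system = HEK293 cells with stable M3R and inducible RGS4 | schedule = recording 10 s baseline at 1 Hz, 100 s post-agonist | technique = Fluo4-AM (2 µM) calcium-flux fluorescence, kinetic read | measure = Agonist-evoked peak-minus-minimum fluorescence over baseline, integrated ratio, B score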
# MrgX1 agonist: human MrgX1 receptor agonism, primary screen | MrgX1-HEK293 cells, Fluo-4 calcium fluorescence, agonist mode; active compounds read high | B-score at 10 µM | Q96LB2 | 310,000 compounds, 0.44% hits | AID 588627;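 active means calcium response B-score plate-corrected fluorescence ratio at least 3 library SD, with starting fluorescence B-score inside 5 SD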
#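 Assay system: stable human MrgX1 HEK293 cell line. Quantity: 15,000 cells per well. Schedule: cells plated overnight, dye loaded 0.5 h 37 °C, 0.5 h room temperature. Detection: Fluo-4 NW calcium-flux fluorescence, kinetic read. Read-out basis: peak-minus-minimum fluorescence over baseline, converted to B scores. Control set: positive and negative control wells on each plate.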
# * marks the source's active call; other numbers are inactive results; i = inactive; . = no result given. Sampled rows, rich in hits. Any-hit rate of the full collection: about 3.5%.
SMILES,MrgX1 antag,MrgX1 PAM,RGS4 inh,RGS4 act,MrgX1 agonist
COc1cc(CC(=O)Nc2sc3c(c2C(N)=O)CCCC3)cc(OC)c1OC,i,i,i,i,i
CC1(C)Cc2noc(N)c2C(C)(C)N1O,-6.3*,i,i,i,i
CC1CCN(CCCCOc2cccc(Br)c2)CC1,i,i,i,-7*,i
COc1cc(/C=N/Nc2nc(-c3ccc(S(=O)(=O)N(C)C)cc3)cs2)ccc1O,i,i,i,-7.4*,i
COc1ccc(CN2C(=O)c3ccccc3C(/C=N/OCc3ccc(Cl)cc3)C2=O)cc1 (centres undefined),i,i,i,i,38*
O=C(N/N=C/c1cn(-c2cccs2)nc1-c1ccccc1)c1ccccc1O,-8.3*,i,i,i,i
CC(=O)OC1COC(OC2C(O)C(C)OC(OC3C(OC4CCC5(C)C(CCC6(C)C5CC=C5C7CC(C)(C)CCC7(C(=O)O)CCC56C)C4(C)CO)OCC(O)C3O)C2O)C(O)C1OC(C)=O (centres undefined),i,i,.,.,219*
CCOC(=O)c1ccc(NC(=O)Cn2ncc(Cl)c(Cl)c2=O)cc1,-5.2*,i,i,i,i
NS(=O)(=O)c1cc(C(=O)NC2CCSc3ccccc32)ccc1Cl (centres undefined),i,i,i,i,62*
O=C(C1CCN(c2nnc(-n3cccc3)s2)CC1)N1CCN(Cc2ccc3c(c2)OCO3)CC1,i,i,i,i,i
COc1cc(/C=N/NC(=S)NC2CC3CC2C2C=CCC32)ccc1O (centres undefined),i,i,i,i,i
COC(=O)c1[nH]c2ccccc2c1NC(=O)CNC1CCCCC1,i,i,i,-7*,i
CCCCCOc1ccc(N2C(=O)CC(N(O)c3ccccc3)C2=O)cc1 (centres undefined),i,i,i,i,i
CCCCn1c(SCC(=O)Nc2cc(C)on2)nc2c1c(=O)n(C)c(=O)n2C,i,i,i,i,i
N#C/C(=C/c1ccc(N2CCCCC2)o1)c1cccc(F)c1,-6.4*,i,i,i,i
O=C(Nc1ccccn1)c1cccc(S(=O)(=O)N2CCc3ccccc3C2)c1,i,i,i,i,i
Cc1ccc(Nc2nc(C)cs2)cc1,i,i,i,i,i
C(#Cc1ccccc1)CN1CCCCC1,i,i,i,i,i
CCc1cc2c(=O)[nH]c(N3CCCC3)nc2s1,i,i,i,i,i
O=[N+]([O-])c1cc2oc3c(c2c(C=NCc2ccccc2)c1O)CCCC3,i,i,i,i,i
O=C(OCc1ccc([N+](=O)[O-])cc1)c1ccc2ccccc2n1,i,i,i,i,i
Cc1ccc(C(=O)COC(=O)CCC(=O)Nc2ccccc2Cl)cc1[N+](=O)[O-],i,i,i,i,i
O=C(CN1CCCCC1)N1c2ccccc2Oc2ccccc21,i,i,i,-7.5*,i
O=S(=O)(Nc1nc2ccccc2nc1Nc1ccc2c(c1)OCCO2)c1cccs1,i,i,i,i,i
c1ccc(OCCCCN2CCCCC2)cc1,i,i,i,i,i
SMILES,MrgX1 antag,MrgX1 PAM,RGS4 inh,RGS4 act,MrgX1 agonist
O=C(c1ccccc1Cl)N1CCNCC1,i,i,i,i,i
CCOC(=O)c1c(-c2ccc(C)o2)csc1NC(=O)CN1CCCCC1,i,i,i,i,i
O=C1/C(=C/c2ccc(Br)cc2)Oc2cc(O)ccc21,-9.7*,i,i,i,i
Nc1c(C(=O)Nc2ccccc2F)sc2nc(-c3cccnc3)ccc12,i,i,i,i,i
Cc1cc(-c2ccccc2)nc(N/N=C/c2ccc(O)cc2O)n1,i,i,i,-7.2*,i
N#Cc1c(N)nc2c(c1-c1ccccc1)CCCC2,i,i,i,i,i
COc1cc2c(cc1NC(=O)C(C)Sc1ccc(C)cc1)oc1ccccc12 (centres undefined),i,i,i,-7*,i
O=C(Nc1ccc(N2CCOCC2)cc1)C1(c2ccc(Cl)cc2)CCC1,i,i,i,i,i
CCOC(=O)C1(Cc2ccccc2C)CCCN(C(=O)c2ccc(CSC)o2)C1 (centres undefined),i,i,i,i,i
Cc1ccc(NC(=O)CN(C)C(=O)c2ccc(NC(=O)CC3SC(N4CCCC4)=NC3=O)cc2)cc1 (centres undefined),-9.6*,i,i,i,i
COc1ccc(C(=O)COC(=O)c2nn(C)cc2Cl)cc1,i,i,i,i,i
Cc1cccc(N(CC(O)CON=C2c3ccccc3-c3ccccc32)S(C)(=O)=O)c1 (centres undefined),-4.9*,i,i,i,i
CC(=O)N1CN(Cc2ccccn2)Cc2c1sc1c2CCCC1,i,i,i,i,i
Cc1ccc(NC(=O)C(C)OC(=O)c2ccc(Cl)nc2)cc1S(=O)(=O)N1CCOCC1 (centres undefined),i,i,i,i,i
Cc1cccc2sc(N(CCCN(C)C)C(=O)c3ccc(Cl)s3)nc12,i,i,i,-8.3*,i
COc1ccc(OC)c(NC(=O)Cc2ccc(NC3=NC4CS(=O)(=O)CC4S3)cc2)c1 (centres undefined),i,i,i,i,i
Cc1nc(C(=O)Nc2cc(Cl)ccc2Cl)nn1-c1cc(OC(C)C)c(Cl)cc1Cl,-5.1*,i,i,i,i
CCOC(=O)c1[nH]c2ccc(Br)cc2c1NC(=O)CCN1CCC(C)CC1,i,i,i,i,i
O=C(c1ccc([N+](=O)[O-])o1)N1CCN(c2nc3c(F)cc(F)cc3s2)CC1,i,i,i,i,i
O=C(CSc1nnc(CCc2ccccc2)n1-c1ccc(Cl)cc1)NCc1ccccc1,-4.8*,i,i,i,i
CCCS(=O)(=O)c1nnnn1-c1cccc(OC)c1,i,i,i,i,50*
c1ccc(-c2c(-c3ccccc3)n(Cc3ccco3)c3ncnc(NCCCn4ccnc4)c23)cc1,i,i,i,-8.5*,i
Cc1ccc2nc(N(CCCN(C)C)C(=O)c3ccc(S(=O)(=O)N4CCc5ccccc5C4)cc3)sc2c1,i,i,i,-7.8*,i
Cc1ccc(S(=O)(=O)Nc2ccc(C(=O)N3CCN(c4ccccc4O)CC3)cc2)cc1[N+](=O)[O-],i,i,i,i,i
